Screens as filed in PubChem BioAssay.
RAD54 inh – RAD54 (human) branch migration inhibition; Q92698; RAD54 Holliday junction branch migration, FAM/BHQ fluorescence; inhibition, % at 10.4 µM; 360,000 tested, 0.14% active; AID 602329;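 active means mean normalized replicate activity at least 40 and at least half of replicates scoring 40 or more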;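 further: inhibitors cause a drop in the FAM fluorescence signal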
FN deposit inh – fibronectin deposition inhibition; AH1F fibroblasts, Alexa488-fibronectin deposition fluorescence, overnight; inhibition, % at 12.6 µM; 350,000 tested, 0.086% active; AID 743247;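 active means mean inhibition across replicates of 30% or more, regardless of how many single replicates reach that level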
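Schedule: 1 h cell adhesion before compound, then overnight fibronectin incubation; test system: AH1F fibroblast monolayer depositing Alexa488-labelled fibronectin into matrix; quantity: 10000 AH1F cells per well; probe or stimulus: fluorescent fibronectin at 24 nM final; signal: fluorescence, ex 485 nm, em 525 nm; evaluation: percent inhibition as loss of matrix-bound fibronectin fluorescence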
N-glyco inh – N-linked glycosylation inhibition. 360,000 tested, 0.23% active. D54 ERlucT glycosylation luciferase reporter, 24 h; percent of 100 nM tunicamycin response. reporter increase, % at 12.5 µM;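 active means mean luciferase reporter signal, scaled so untreated is 0 and the glycosylation-blocking control 100, at or above a set limit in every replicate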;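 further: luciferase carries N-glycosylation sites so blocking glycosylation raises the light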
AF4-AF9 inh – inhibitors of human MLL-AF4/AF9 interaction | inhibition, % at 10 µM | 350,000 tested, 0.47% active | AlphaScreen, biotin-AF4 peptide binding to FLAG-AF9;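 active means every replicate reaching a set inhibition limit, whatever the replicate mean, cut at about 25% in these data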
NSD2 HMT inh – inhibitors of human histone methyltransferase NSD2 | 310,000 tested, 0.54% active | NSD2 peptide methylation, AlphaScreen, 120 min | O96028 | inhibition, % at 12.5 µM; in the data active means inhibition above about 50%
Target sequence (O96028 whole entry, looked up): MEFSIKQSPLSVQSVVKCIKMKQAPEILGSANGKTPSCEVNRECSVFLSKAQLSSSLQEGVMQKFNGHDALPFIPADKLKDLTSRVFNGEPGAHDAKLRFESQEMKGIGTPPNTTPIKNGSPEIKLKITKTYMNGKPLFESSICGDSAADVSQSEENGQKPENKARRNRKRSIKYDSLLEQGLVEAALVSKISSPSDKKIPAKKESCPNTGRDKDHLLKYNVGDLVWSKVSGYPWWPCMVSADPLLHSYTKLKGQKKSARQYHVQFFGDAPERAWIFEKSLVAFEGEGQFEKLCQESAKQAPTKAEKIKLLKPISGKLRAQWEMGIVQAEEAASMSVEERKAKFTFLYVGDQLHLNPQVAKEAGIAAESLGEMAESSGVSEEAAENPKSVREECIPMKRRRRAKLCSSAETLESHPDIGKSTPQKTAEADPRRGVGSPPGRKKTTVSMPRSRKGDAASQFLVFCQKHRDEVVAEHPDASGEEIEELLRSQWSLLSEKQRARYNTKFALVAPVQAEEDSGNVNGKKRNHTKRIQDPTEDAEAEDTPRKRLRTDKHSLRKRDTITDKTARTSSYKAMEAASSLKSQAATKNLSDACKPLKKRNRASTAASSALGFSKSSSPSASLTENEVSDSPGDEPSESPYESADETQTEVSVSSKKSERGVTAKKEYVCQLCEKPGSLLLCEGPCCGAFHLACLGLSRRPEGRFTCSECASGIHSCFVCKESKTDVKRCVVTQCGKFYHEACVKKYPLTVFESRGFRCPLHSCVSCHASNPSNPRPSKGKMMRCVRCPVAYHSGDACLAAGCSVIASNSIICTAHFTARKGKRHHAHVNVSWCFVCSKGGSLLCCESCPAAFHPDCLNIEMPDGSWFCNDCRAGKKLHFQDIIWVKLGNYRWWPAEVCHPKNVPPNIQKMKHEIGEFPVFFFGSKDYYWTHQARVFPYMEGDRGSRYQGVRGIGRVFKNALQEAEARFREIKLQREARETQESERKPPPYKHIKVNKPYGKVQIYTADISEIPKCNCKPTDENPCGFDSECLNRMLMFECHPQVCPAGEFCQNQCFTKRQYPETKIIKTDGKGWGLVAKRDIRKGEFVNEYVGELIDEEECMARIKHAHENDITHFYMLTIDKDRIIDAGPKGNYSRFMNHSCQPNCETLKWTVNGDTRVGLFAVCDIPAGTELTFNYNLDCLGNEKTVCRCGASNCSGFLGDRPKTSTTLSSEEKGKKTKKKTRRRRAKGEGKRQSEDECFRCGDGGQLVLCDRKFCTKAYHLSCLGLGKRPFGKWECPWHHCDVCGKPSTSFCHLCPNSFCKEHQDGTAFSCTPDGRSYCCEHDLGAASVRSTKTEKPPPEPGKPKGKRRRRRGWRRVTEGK
RAD52 anneal inh – blocks human RAD52 DNA annealing | 360,000 tested, 0.46% active | AID 651710 | inhibition, % at 18.7 µM | recombinant RAD52 DNA annealing, FRET fluorescence;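 active means every replicate showing at least 50% inhibition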
Numbers stand for hits; – = inactive; ? = inconclusive; · = no result given; ! = a repeat was not active. Rows were chosen to be rich in hits. Some 1.2% of all compounds tested hit in one or more screens of this group.

SMILES	RAD54 inh	FN deposit inh	N-glyco inh	AF4-AF9 inh	NSD2 HMT inh	RAD52 anneal inh
CCCNC(=O)N1CC2(C1)CN(C(=O)CC)[C@H](CO)c1[nH]c3cc(OC)ccc3c12	·	·	·	–	·	–
C=CCn1c(C)nnc1SCC(=O)N1c2ccccc2NC(=O)C1(C)C	–	–	–	–	·	–
CN1CCN(c2ccc(-c3cc(NC=O)c4ncc(-c5ccc(F)cc5)n4c3)cc2)CC1	–	–	–	38.0	–	–
c1ccc(-c2nc3ccccc3nc2-c2ccc(CN3CCC(c4nc5ccccc5[nH]4)CC3)cc2)cc1	·	–	·	·	·	–
N=c1c(C(=O)NCCN2CCOCC2)cc2c(=O)n3ccccc3nc2n1Cc1ccc(F)cc1	–	–	–	–	–	–
C[C@H]1CCCCO[C@@H](CN(C)C(=O)C2CCCCC2)[C@@H](C)CN([C@@H](C)CO)C(=O)c2cc(NC(=O)c3ccccc3)ccc2O1	–	·	·	–	·	–
COc1ccc(CN(C)C[C@@H]2OCCCC[C@H](C)Oc3ccc(NC(=O)Nc4ccc(C(F)(F)F)cc4)cc3C(=O)N([C@H](C)CO)C[C@H]2C)cc1	–	·	·	–	·	65.4
COc1ccc(Cl)cc1C(=O)NCCN(C)C	–	–	–	·	–	·
CN1C(=O)c2cc(NS(=O)(=O)c3cccc(F)c3)ccc2OC[C@H]2O[C@H](CC(=O)O)CC[C@@H]21	–	–	·	–	·	–
O=C(Cn1c(=O)oc2cc(S(=O)(=O)NCc3ccccc3)ccc21)N1CCCC1	–	–	–	29	–	–
CCOC(=O)N1CCN(C2=C(NS(=O)(=O)c3ccc(C)cc3)C(=O)c3ccccc3C2=O)CC1	–	–	–	–	64	–
CN(C)CC#Cc1ccc([C@@H]2[C@@H](CO)N3CCCCN(C(=O)Nc4ccccc4F)C[C@@H]23)cc1	–	·	·	–	·	54
Cc1ccc2c(c1)c1c3n2CCN(CC(N)=O)C3CCC1 (centres undefined)	–	–	–	–	–	–
COc1ccc(-c2nc(C(N)=O)c3[nH]c(=O)n(-c4cccc(Cl)c4)c3n2)cc1OC	–	·	36	·	–	·
C[C@@H]1CCCCO[C@@H](CN(C)C)[C@H](C)CN([C@@H](C)CO)C(=O)c2cc(NS(=O)(=O)c3cn(C)cn3)ccc2O1	–	–	·	–	·	–
Cc1noc(C)c1S(=O)(=O)Nc1ccc2c(c1)C(=O)N([C@H](C)CO)C[C@H](C)[C@@H](CN(C)S(=O)(=O)c1ccc(F)cc1)OCCCC[C@@H](C)O2	–	·	·	–	·	76
CN1CCN(/N=C/c2c3ccccc3c(Cl)c3ccccc23)CC1	·	–	–	25	–	–
COC(=O)c1ccc(C)c(NC(=O)CN(c2cc(OC)ccc2OC)S(C)(=O)=O)c1	–	·	73.6	·	–	·
Nc1ccc(-c2cc(NC=O)c3ncc(-c4cccc(C(F)(F)F)c4)n3c2)cn1	–	·	28.6	–	–	–
CCCN1C[C@H](C)[C@H](OC)CN(C)C(=O)c2cc(NC(=O)c3cccc(F)c3)ccc2OC[C@H]1C	–	–	·	–	·	–
Cc1noc(C)c1S(=O)(=O)Nc1ccc2c(c1)C(=O)N([C@@H](C)CO)C[C@H](C)[C@@H](CN(C)S(=O)(=O)c1ccc(F)cc1)OCCCC[C@@H](C)O2	·	·	·	–	·	·
Cc1ccc2c(CNCc3ccccc3)cc(=O)oc2c1	–	–	29	–	–	–
NC(=O)C1CCN(C(=S)NC2CC3C=CC2C3)CC1 (centres undefined)	–	–	–	–	–	–
Cc1ccccc1S(=O)(=O)N1C[C@@H]2N[C@H](C1)C2c1ccc(-c2ccc(C(=O)N(C)C)cc2)cc1 (some centres undefined)	·	–	·	–	·	–
C#CCOCCOCCOCCNc1nc(N2CCN(C(=O)CCCCCCCCCCNC(=O)Cn3cc(CCCCCN)nn3)CC2)nc(N2CCN(C(=O)CCCCCCCCCCNC(=O)Cn3cc(C[C@@H](C)O)nn3)CC2)n1	–	·	–	·	·	52.1
SMILES	RAD54 inh	FN deposit inh	N-glyco inh	AF4-AF9 inh	NSD2 HMT inh	RAD52 anneal inh
C=C(C)Cc1c(C)c(C#N)c2nc3ccccc3n2c1NCCCN(C)C	–	–	38	–	–	–
C[C@@H]1CN([C@H](C)CO)C(=O)c2cc(N(C)C)ccc2O[C@@H](C)CCCCO[C@H]1CN(C)Cc1ccc(C(F)(F)F)cc1	–	·	·	33	·	–
O=c1c(Br)ccc(Br)cc1Br	–	36	–	–	·	–
COc1ccc(CN(C)C[C@@H]2Oc3ccc(NC(=O)Cn4cnnn4)cc3CC(=O)N([C@H](C)CO)C[C@@H]2C)cc1	–	·	·	–	·	–
COc1cccc(S(=O)(=O)N2C[C@@H]3N[C@H](C2)C3c2ccc(-c3ccccc3OC)cc2)c1 (some centres undefined)	·	–	·	–	·	56!
Cc1ccc2nc(Cl)c(/C=C/C(=O)c3ccco3)cc2c1	·	–	42.4	–	–	–
COCC(=O)Nc1ccc2c(c1)C(=O)N(C)[C@H]1CC[C@H](CC(=O)Nc3cn(C)nc3C)O[C@@H]1CO2	·	–	·	·	·	·
O=C(O)c1cc([N+](=O)[O-])ccc1Nc1ccccc1	–	–	–	28	–	–
Cc1ccc(C)c(N2CCN(c3cnn(-c4nc5ccccc5s4)c(=O)c3Cl)CC2)c1	–	–	114	·	–	·
CCCN(C)C[C@@H]1OCCCC[C@@H](C)Oc2ccc(NC(=O)Nc3ccc4c(c3)OCO4)cc2C(=O)N([C@H](C)CO)C[C@H]1C	–	·	·	25.3	·	–
COc1ccc(NC(=O)CCCN2C(=O)CN(C)C2=O)c(OC)c1	–	–	–	33	–	–
CCCN1C[C@@H](C)[C@@H](OC)CN(C)C(=O)c2ccc(NC(=O)c3cccc(F)c3)cc2OC[C@@H]1C	–	–	·	?	·	–
Cc1noc(C)c1S(=O)(=O)Nc1ccc2c(c1)C(=O)N([C@@H](C)CO)C[C@H](C)[C@H](CN(C)S(=O)(=O)c1ccc(F)cc1)OCCCC[C@H](C)O2	–	·	·	–	·	81
COc1ccc(/C=C2\COc3ccccc3C2=O)cc1OC	·	–	35.9	·	–	·
CCOC(=O)C1CCN(Cc2cc(Cl)c3ccccc3c2O)CC1	–	·	44.0	·	–	·
CN1CCN(/N=C/c2ccc(-c3ccccc3)cc2)CC1	–	·	–	35	–	–
CCOc1cc(C2C3=C(CC(C)(C)CC3=O)N(CCCOC)C3=C2C(=O)CC(C)(C)C3)ccc1OC	–	–	–	29	–	–
CCCC#Cc1ccc2c(c1)O[C@H](CN(C)C(=O)Nc1ccccc1F)[C@@H](C)CN([C@@H](C)CO)S2(=O)=O	–	–	·	–	·	–
O=C1C[C@@](C(=O)NCCN2CCOCC2)(c2ccc([N+](=O)[O-])cc2)[C@@H](c2ccc(CO)cc2I)N1CC12CC3CC(CC(C3)C1)C2	–	·	·	26.7	·	57.8
CCOC(=O)c1cnc2c(CC)cccc2c1NCCN1CCOCC1	–	–	–	–	–	–
CCCN1C[C@H](C)[C@H](OC)CN(C)C(=O)c2ccc(NC(=O)c3cccc(F)c3)cc2OC[C@H]1C	–	–	·	39	·	–
Cc1ccccc1C[n+]1cccc2ccccc21	–	–	–	50.3	·	–
C#CCOCCOCCOCCNc1nc(N2CCN(C(=O)[C@H](CCCCN)n3cc(CN)nn3)CC2)nc(N2CCN(C(=O)[C@H](CCCCN)n3cc(CN)nn3)CC2)n1	–	–	–	56.7	·	60.6
CCOC(=O)C1=C(c2ccccc2)NC(=O)NC1c1cc(Cl)c(O)c(OC)c1 (centres undefined)	·	–	–	–	–	–
O=C1c2cccc3cc([N+](=O)[O-])cc(c23)C(=O)N1CC1CCCO1 (centres undefined)	–	–	–	–	–	–
Cc1ccc(S(=O)(=O)NC2=C(N3CCN(Cc4ccccc4)CC3)C(=O)c3ccccc3C2=O)cc1	–	–	65	35	–	–
CCNC1=C(Cl)C(=O)c2ccccc2C1=O	–	–	–	–	–	·
O=C(O)c1ccc(-c2ccc(/C=C3\NC(=O)N(Cc4ccc(Cl)cc4)C3=O)o2)cc1Cl	–	–	–	–	129	–
